HUVEC prolif 384 – human endothelial cell proliferation inhibition. AID 648. HUVEC proliferation, CellTiter-Glo luminescence, 72 h; stronger effect = lower value. viability, % at 10 µM (by protocol). 86,000 tested, 1.1% active;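 active = viability at or below 30%; inactive = viability above 30%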;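 note: 100% = median luminescence of DMSO-only cell control wells on each plate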
HCT116 PTEN-null – suppresses growth of cells with PTEN deletion; HCT116 PTEN-null viability, CellTiter-Glo, 60 h; stronger effect = lower value; viability, % at 10 µM; 140,000 tested, 1.2% active; AID 827;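 active = viability at or below a set limit, 4 SD under the median of all tested compounds, cut at about 3.7% in these data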;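 note: PTEN knockout HCT116 line with beta catenin targeted HCT116 as companion control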
HCT116 bCat-KO – beta-catenin-lacking colon tumor cell growth suppression | HCT116 beta-catenin knockout viability, CellTiter-Glo, 60 h; stronger effect = lower value | 140,000 tested, 1.5% active | viability, % at 10 µM;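 active = viability at or under a set limit, the compound median less 4 SD, cut at about 6% in these data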;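 note: 0% = Hyamine 1622 control at 20 µM and 100% = untreated cell control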
Fibroblast inh – blocks proliferation of human lung fibroblasts | 85,000 tested, 1.1% active | viability, % at 10 µM | LL 47 human lung fibroblast viability, ATP luminescence; stronger effect = lower value;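 active = viability at or below 50% in the single dose screen; inactive = viability above 50%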;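 note: compound exposure lasted 72 h before the ATP readout; 100% = median luminescence of untreated cell-only wells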
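Test system: LL 47 human lung fibroblasts; Quantity: 1,150 cells/well; Buffer or medium: IMEM plus 15% FBS; Dosing: tenfold compound dosing solution, DMSO at 0.1%; Timing: overnight cell rest, 72 h compound treatment at 37 °C; Detection: ATP-based CellTiter-Glo luminescent readout; Read-out basis: viability percentage against median untreated-cell control; Controls: cell-only wells, no compound.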
H69AR inhibit – growth inhibitors of human H69AR lung tumor cells. H69AR lung tumor viability, ATP luminescence, 72 h; stronger effect = lower value. viability, % at 10 µM. 85,000 tested, 6% active;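 active = viability at or below 40%; inactive = viability above 40%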;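 note: multidrug resistant small cell line overexpressing MRP-1 efflux transporter; 100% = mean luminescence of untreated control wells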
* hit, by the source's call; · = not tested or not shown. Many of the other results were omitted from the sample, so hits are more common in it than they were.

SMILES | HUVEC prolif 384 | HCT116 PTEN-null | HCT116 bCat-KO | Fibroblast inh | H69AR inhibit
O=C(CNC(=S)N(Cc1ccccc1)Cc1cccnc1)NC1CCCCC1 | · | 85 | 83 | · | ·
CCN(CC)CCCNc1nc2cc(OC)c(OC)cc2c2nc(-c3ccccc3)nn12 | 26* | 0.8* | 0.8* | 1.8* | 6.5*
COc1cc(/C=C2/C(=O)NN(c3ccc(Cl)cc3)C2=O)ccc1OC(=O)c1ccco1 | · | 101 | 103 | · | ·
COc1cc(/C=C(\C#N)C(N)=O)ccc1OS(=O)(=O)c1ccc(C)cc1 | · | 47 | 34 | · | ·
CC(C)(C)c1nnc2sc(SCC(=O)N3CCCc4ccccc43)nn2c1=O | 68 | 63 | 61 | 78 | 17*
COc1ccc(CNC(=O)c2c(C)oc3c2C(=O)c2ccccc2C3=O)cc1 | · | 1.3* | 1.3* | · | ·
Cn1c(SCC(=O)NCCNC(=O)CSc2nnc(C(F)(F)F)n2C)nnc1C(F)(F)F | 101 | 100 | 96 | 106 | 101
Cc1nc2nc(C)c(CCC(=O)NC(C)c3ccc4c(c3)OCCO4)c(C)n2n1 (configuration not stated) | 103 | 103 | 96 | 103 | 97
Cc1[nH]n(-c2cccc3ccccc23)c(=O)c1/C=N/NC(=O)c1cccc([N+](=O)[O-])c1 | · | 3.6* | 4.5* | · | ·
CCCCCCCCOC(=O)C(NC(=O)CCC(=O)Nc1ccc(S(N)(=O)=O)cc1)C(O)c1ccccc1 (configuration not stated) | 78 | 95 | 94 | 97 | 91
CCOCC(=O)N1CCN(c2ccc([N+](=O)[O-])cc2)CC1 | · | 98 | 89 | · | ·
Clc1ccc(CNc2nnnn2-c2ccccc2)c(Cl)c1 | · | 84 | 81 | · | ·
O=C1CC(=C2c3ccccc3-c3ccccc32)C(=O)N1CCCCN1CCN(c2ccccc2)CC1 | 79 | 65 | 60 | 96 | 53
O=[N+]([O-])c1cccc(/C=C/c2nc(C=Nc3ccc4ccccc4c3)c(O)o2)c1 | · | 2.7* | 18 | · | ·
O=c1ccc2cc3c([nH]c4ccc(Br)cc43)oc-2c1O | 101 | 100 | 98 | 87 | 23*
O=C(/C=C/c1ccccc1)c1ccc2c(c1)OCCCCO2 | · | 5 | 3.5* | · | ·
O=C(CSc1nc(-c2ccco2)cc(C(F)(F)F)n1)Nc1ccc(C(=O)N2CCOCC2)cc1 | 101 | 86 | 92 | 108 | 78
COc1ccc2c(c1)-c1nc(NC(=O)c3ccco3)sc1CC2 | 100 | 86 | 96 | 106 | 39*
CCOC(=O)c1cnn(-c2cc(C)c3cc(C)cc(C)c3n2)c1N | 100 | · | · | 98 | 97
COC(=O)c1sccc1NC(=S)N1CC(C)CC(C)C1 (configuration not stated) | 98 | 84 | 76 | 97 | 93
CCOc1cc(NC(=O)c2ccco2)c(OCC)cc1NC(=O)Cc1cccc(OC)c1 | 91 | 108 | 95 | 97 | 74
CCOc1cc(S(=O)(=O)NCCc2ccc(OC)c(OC)c2)c(OCC)cc1-n1cnnn1 | 94 | 109 | 92 | 87 | 84
CCOC(=O)C1CCN(C(=S)Nc2cccc(C)c2C)CC1 | · | 95 | 86 | · | ·
CCN1CNC(=S)N(C(C)c2ccccc2)C1 (configuration not stated) | · | 95 | 92 | · | ·
CC1=C/C(=N\Nc2ccccc2[N+](=O)[O-])CC(C)(C)C1 | · | 81 | 83 | · | ·
SMILES | HUVEC prolif 384 | HCT116 PTEN-null | HCT116 bCat-KO | Fibroblast inh | H69AR inhibit
c1cc2c(cc1C1=Nn3c(nnc3C3CCCCC3)SC1)OCO2 | 75 | 38 | 48 | 84 | 29*
COc1cc2cc(C(c3nnnn3C3CCCC3)N3CCc4ccccc43)c(=O)[nH]c2cc1OC (configuration not stated) | 68 | 83 | 78 | 36* | 31*
Cc1cc(NC(=O)c2cc3nc4c(c(C(F)(F)F)n3n2)CCc2ccccc2-4)no1 | 102 | · | · | 103 | 29*
COc1ccc(C(=O)NCCCN2CCOCC2)cc1OC | 97 | 91 | 116 | 98 | 86
Cc1nn(C(=O)N2CCOCC2)c(C)c1C | 90 | 0.9* | 0.9* | 93 | 99
Oc1ccccc1CNc1ccc(Br)cn1 | 9.3* | 36 | 20 | 6.4* | 82
CCCC1CCC(=C(C#N)C(N)=O)CC1 (configuration not stated) | · | 102 | 106 | · | ·
CCOC(=O)c1ccccc1NC1CC(=O)N(c2ccccc2C)C1=O (configuration not stated) | 103 | 96 | 101 | 101 | 97
CCCCNS(=O)(=O)c1ccc2nc(-c3cccnc3)cc(C(=O)NC3CC3)c2c1 | · | 0.4* | 0.3* | · | ·
Cc1nn(C2CCS(=O)(=O)C2)c(Cl)c1/C=C/C(=O)OCC(=O)c1cc(C)n(-c2ccc(F)cc2)c1C (configuration not stated) | · | 31 | 19 | · | ·
COc1cccc(-c2nnc(SCC(=O)OC(C)C)n2Cc2ccco2)c1 | 108 | 96 | 102 | 107 | 86
Cc1ccccc1-c1cc(-c2ccccc2O)n[nH]1 | 42 | 34 | 22 | 77 | 33*
Cc1ccccc1COc1ccc(/C(O)=C2/C(=O)C(=O)N(CCCn3ccnc3)C2c2ccco2)cc1 (configuration not stated) | 98 | · | · | 97 | 89
CCN(Cc1cc2cc(OC)ccc2[nH]c1=O)C(=O)c1ccncc1 | 85 | 97 | 105 | 96 | 88
CCOC(=O)c1c(C)oc2c1c(C(c1cccnc1)N1CCCCC1)c(O)c1ccccc12 (configuration not stated) | 48 | 23 | 25 | 54 | 7.3*
CCCCN(C)S(=O)(=O)c1ccc(C(=O)Nc2nnc(-c3cccs3)o2)cc1 | 5.1* | 13 | 15 | 66 | 35*
O=C(CCC1COc2ccccc2O1)Nc1ccc(Cl)cn1 (configuration not stated) | 15* | 44 | 49 | 87 | 92
CCn1c(=O)c2c3c(sc2n2c(SCc4ccc(F)cc4)nnc12)CCCC3 | 66 | · | · | 81 | 16*
COc1ccc2c(c1)c(=O)oc1cc(OCC(=O)N3CCc4ccccc4C3)ccc12 | 56 | 84 | 90 | 97 | 29*
O=c1oc2ccccc2cc1-c1csc(Nc2nc3c(F)cccc3s2)n1 | · | 2.5* | 5.1* | · | ·
COCCn1c(-c2ccccc2)cnc1SCC(=O)Nc1cccc2ccccc12 | · | 87 | 81 | · | ·
Cc1cc(C)c[n+](C(C)C(=O)c2ccc(-c3ccccc3)cc2)c1 (configuration not stated) | · | 15 | 17 | · | ·
CCc1nc(Nc2ccc(OC)c(OC)c2)c2nnn(Cc3ccccc3Cl)c2n1 | 27* | 62 | 52 | 84 | 56
O=C(O)C1C2CCC(O2)C1C(=O)Nc1ccc(O)cc1 (configuration not stated) | · | 93 | 92 | · | ·
CCCCNC(=S)NNC(=O)c1ccco1 | 109 | 91 | 103 | 105 | 96
Cc1cc(=O)[nH]c2ccc(Cl)cc12 | 24* | 106 | 98 | 95 | 86
Cc1cccc(NC(=O)c2ccc(COc3cccc4ccccc34)o2)n1 | · | 81 | 75 | · | ·
COC(=O)C(O)(CC(=O)Nc1ccc(Cl)cc1Cl)C(F)(F)F (configuration not stated) | 88 | 98 | 94 | 99 | 89
Cc1cc(NC(=O)CCS(=O)(=O)c2nc(-c3ccccc3)cc(C(F)(F)F)n2)no1 | 24* | 71 | 69 | 5.6* | 0.7*
